PMC6970276 (OncoTargets and therapy, 2020)

Tests used:
[1] = Stability test of purified probes in human serum; type: in vitro ADME; conditions: 48 h, purified probe, radio-TLC, saline/acetone 1:1, Figure 2
In short: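 Purified 177Lu-labelled probes were held at room temperature and in human serum. Radiochemical purity was sampled at 1, 4, 12, 24 and 48 h by radio-TLC, developed in saline/acetone 1:1 (v/v) and read on a TLC imaging scanner.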

K1 cells = experiment: In vitro retention assay in K1 cells; type: cell-based; conditions: 6 hrs loading, medium replaced, 2, 4, 6 and 8 hrs, γ-counter
[2] = Biodistribution in tumor-bearing nude mice; type: in vivo; conditions: for tissue uptake at 4 h / tissue uptake at 12 h / tissue uptake at 24 h / tissue uptake at 48 h: female, nude, mouse, iv, 1.85 MBq, total radioactivity; for Tumor/Blood: ratio, n=3
In short: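 Female nude mice bearing subcutaneous K1 tumours (5 × 10^6 cells, right forelimb), used once tumours exceeded 1 cm3. The 177Lu-labelled test compound (1.85 MBq in 100 μL) was injected into the tail vein, n = 3 per time point. Mice were killed at 4, 12, 24 and 48 h. Blood, tumour and organs (including brain, bone, heart) were weighed and gamma-counted. %ID/g = tissue counts/(injected counts × tissue mass) × 100%.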

K1 xenografts [3] = experiment: SPECT/CT imaging of K1 xenografts; type: in vivo, nude mice; conditions: SPECT ROI, 24h after tail vein injection of 37 MBq; tumor-bearing mouse
In short: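 Female nude mice bearing K1 xenografts (over 1 cm3) received 37 MBq of the 177Lu-labelled test compound in 100 μL by tail vein. Static SPECT/CT imaging at 4, 12, 24 and 48 h, prone: high-energy collimation, 113 and 208 keV peaks, 256 × 256 matrix, 10-min acquisitions. T/NT was calculated from regions of interest. CT fusion was done at the clearest time point.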

K1 xenografts [4] = experiment: Therapeutic evaluation in tumor-bearing nude mice; type: in vivo
In short: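 K1 xenograft-bearing nude mice, randomised into three groups (n = 5). Each group received tail-vein injections (100 μL) every 4 days, three times: radiolabelled test compound (11.1 MBq/5 μg), unlabelled test compound (5 μg) or 0.9% saline. Followed for 45 days. Tumour volume = a × b²/2 (long, short diameters). Growth curves compared by repeated-measures analysis, survival by log-rank test.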

## Cc1cn(CC(=O)N(CCNC(=O)COCCOCCNC(=O)COCCOCCNC(=O)CN2CCN(CC(=O)O)CCN(CC(=O)O)CCN(CC(=O)O)CC2)CC(=O)NCCN(CC(=O)NCCN(CC(=O)NCCN(CC(=O)NCCN(CC(=O)NCCN(CC(=O)NCCN(CC(=O)NCCN(CC(=O)NCCN(CC(=O)NCCN(CC(N)=O)C(=O)Cn2cnc3c(N)ncnc32)C(=O)Cn2cnc3c(N)ncnc32)C(=O)Cn2cnc3c(=O)[nH]c(N)nc32)C(=O)Cn2cnc3c(N)ncnc32)C(=O)Cn2ccc(N)nc2=O)C(=O)Cn2cnc3c(=O)[nH]c(N)nc32)C(=O)Cn2cc(C)c(=O)[nH]c2=O)C(=O)Cn2cnc3c(=O)[nH]c(N)nc32)C(=O)Cn2cnc3c(N)ncnc32)c(=O)[nH]c1=O [^177Lu-asPNA, ^177Lu-DOTA-anti-CITED1-PNA, metal not drawn]
[1]
  Radiochemical purity (%): above 91%
K1 cells
  cellular retention: remains in these cells for an extended period of time
[2]; bone
  tissue uptake at 4 h: 2.58 ± 0.63 %ID/g
  tissue uptake at 12 h: 1.51 ± 0.55 %ID/g
  tissue uptake at 24 h: 1.03 ± 0.68 %ID/g
  tissue uptake at 48 h: 0.52 ± 0.23 %ID/g
[2]; brain
  tissue uptake at 4 h: 1.53 ± 0.68 %ID/g
  tissue uptake at 12 h: 0.42 ± 0.36 %ID/g
  tissue uptake at 24 h: 0.39 ± 0.77 %ID/g
  tissue uptake at 48 h: 0.33 ± 0.59 %ID/g
[2]; heart
  tissue uptake at 4 h: 3.67 ± 0.82 %ID/g
  tissue uptake at 12 h: 3.33 ± 0.25 %ID/g
  tissue uptake at 24 h: 1.53 ± 0.36 %ID/g
  tissue uptake at 48 h: 0.54 ± 0.39 %ID/g
[2]; intestines
  tissue uptake at 4 h: 4.92 ± 0.45 %ID/g
  tissue uptake at 12 h: 3.17 ± 1.5 %ID/g
  tissue uptake at 24 h: 3.03 ± 0.87 %ID/g
  tissue uptake at 48 h: 0.85 ± 0.27 %ID/g
[2]; kidney
  tissue uptake at 4 h: 13.8 ± 1.46 %ID/g
  tissue uptake at 12 h: 5.96 ± 1.32 %ID/g
  tissue uptake at 24 h: 2.06 ± 0.49 %ID/g
  tissue uptake at 48 h: 0.87 ± 0.41 %ID/g
[2]; liver
  tissue uptake at 4 h: 13.2 ± 1.26 %ID/g
  tissue uptake at 12 h: 2.42 ± 0.13 %ID/g
  tissue uptake at 24 h: 1.81 ± 0.41 %ID/g
  tissue uptake at 48 h: 1.53 ± 0.23 %ID/g
[2]; lung
  tissue uptake at 4 h: 4.21 ± 0.27 %ID/g
  tissue uptake at 12 h: 1.86 ± 0.87 %ID/g
  tissue uptake at 24 h: 1.66 ± 0.52 %ID/g
  tissue uptake at 48 h: 1.07 ± 0.41 %ID/g
[2]; muscle
  tissue uptake at 4 h: 2.13 ± 0.37 %ID/g
  tissue uptake at 12 h: 1.21 ± 0.69 %ID/g
  tissue uptake at 24 h: 0.99 ± 0.21 %ID/g
  tissue uptake at 48 h: 0.75 ± 0.18 %ID/g
[2]; spleen
  tissue uptake at 4 h: 11 ± 1.07 %ID/g
  tissue uptake at 12 h: 4.62 ± 0.58 %ID/g
  tissue uptake at 24 h: 2.07 ± 0.62 %ID/g
  tissue uptake at 48 h: 1.14 ± 0.14 %ID/g
[2]; stomach
  tissue uptake at 4 h: 4.92 ± 0.26 %ID/g
  tissue uptake at 12 h: 2.34 ± 0.42 %ID/g
  tissue uptake at 24 h: 2.05 ± 1.03 %ID/g
  tissue uptake at 48 h: 0.58 ± 0.27 %ID/g
[2]; tumor
  tissue uptake at 4 h: 5.78 ± 0.87 %ID/g
  tissue uptake at 12 h: 5.47 ± 1.03 %ID/g
  tissue uptake at 24 h: 4.93 ± 0.47 %ID/g
  tissue uptake at 48 h: 3.05 ± 0.66 %ID/g
[2]; whole blood
  tissue uptake at 4 h: 9.45 ± 1.1 %ID/g
  tissue uptake at 12 h: 5.76 ± 0.46 %ID/g
  tissue uptake at 24 h: 1.98 ± 0.41 %ID/g
  tissue uptake at 48 h: 1.77 ± 0.99 %ID/g
[2]; 4h after tail vein injection of 1.85 MBq, tumor-bearing nude mice
  Tumor/Blood: 0.61±1.24
[2]; 12h after tail vein injection of 1.85 MBq, tumor-bearing nude mice
  Tumor/Blood: 0.95±0.97
[2]; tumor-bearing nude mice, from radioactive marker uptake in brain tissue
  blood-brain barrier passage (brain tissue uptake): could not cross the blood-brain barrier
K1 xenografts [3]
  T/NT (target/non-target) value: 5.11
K1 xenografts [4]; 18 days after injection, n = 5, volume a × b^2/2
  tumor growth rate and volume vs asPNA and saline groups: about two-fold smaller
K1 xenografts [4]; vs asPNA and saline groups, n = 5
  median survival time longer than those of the other two groups: at least 13 days
